# Results published in ChEMBL document CHEMBL1649569, “oqxAB encoding a multidrug efflux pump in human clinical isolates of Enterobacteriaceae” (2009).
# Key:
# Klebsiella pneumoniae [1] = assay: Antibacterial activity against Klebsiella pneumoniae isolate 1-68 by broth dilution method; format: functional
# Method in brief: (§1)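 Clinical isolates tested by broth dilution in LB broth, with the MIC read as the end-point.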
# Klebsiella pneumoniae [2] = assay: Antibacterial activity against Klebsiella pneumoniae isolate 2-54 by broth dilution method; format: functional; method in brief: as §1
# Klebsiella pneumoniae [3] = assay: Antibacterial activity against Klebsiella pneumoniae isolate 3-45 by broth dilution method; format: functional; method in brief: as §1
# Klebsiella pneumoniae [4] = assay: Antibacterial activity against Klebsiella pneumoniae isolate 5-22 by broth dilution method; format: functional; method in brief: as §1
# Escherichia coli [5] = assay: Antibacterial activity against Escherichia coli ATCC 25922 by broth dilution method; format: functional
# Escherichia coli [6] = assay: Antibacterial activity against Escherichia coli isolate 1-12 by broth dilution method; format: functional; method in brief: as §1
# Escherichia coli [7] = assay: Antibacterial activity against Escherichia coli isolate 4-67 by broth dilution method; format: functional
# Method in brief: (§2)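 MIC by broth dilution in LB broth against human clinical Enterobacteriaceae isolates, with strains characterised by PCR for oqxA/oqxB and other plasmid-mediated quinolone resistance genes.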
# Escherichia coli [8] = assay: Antibacterial activity against Escherichia coli isolate 4-69 by broth dilution method; format: functional; method in brief: as §2
# Escherichia coli [9] = assay: Antibacterial activity against Escherichia coli isolate 4-78 by broth dilution method; format: functional; method in brief: as §2
# Escherichia coli [10] = assay: Antibacterial activity against Escherichia coli isolate 5-56 by broth dilution method; format: functional; method in brief: as §2
# Escherichia coli [11] = assay: Antibacterial activity against Escherichia coli isolate 5-65 by broth dilution method; format: functional; method in brief: as §2
# Escherichia coli [12] = assay: Antibacterial activity against Escherichia coli isolate 5-59 harboring qepA gene by broth dilution method; format: functional; method in brief: as §2
# Enterobacter cloacae [13] = assay: Antibacterial activity against Enterobacter cloacae isolate 1-26 by broth dilution method; format: functional; method in brief: as §1
# Enterobacter cloacae [14] = assay: Antibacterial activity against Enterobacter cloacae isolate 1-39 by broth dilution method; format: functional; method in brief: as §1
# Enterobacter cloacae [15] = assay: Antibacterial activity against Enterobacter cloacae isolate 1-40 by broth dilution method; format: functional; method in brief: as §1
# Enterobacter cloacae [16] = assay: Antibacterial activity against Enterobacter cloacae isolate 1-3 by broth dilution method; format: functional; method in brief: as §1
# Enterobacter cloacae [17] = assay: Antibacterial activity against Enterobacter cloacae isolate 4-11 by broth dilution method; format: functional; method in brief: as §1
# Enterobacter cloacae [18] = assay: Antibacterial activity against Enterobacter cloacae isolate 6-4 by broth dilution method; format: functional; method in brief: as §1
# Klebsiella pneumoniae [19] = assay: Antibacterial activity against Klebsiella pneumoniae isolate 3-51 by broth dilution method; format: functional; method in brief: as §1
# Klebsiella pneumoniae [20] = assay: Antibacterial activity against Klebsiella pneumoniae isolate 4-39 by broth dilution method; format: functional; method in brief: as §1
# Klebsiella pneumoniae [21] = assay: Antibacterial activity against Klebsiella pneumoniae isolate 5-80 by broth dilution method; format: functional; method in brief: as §1
# Klebsiella pneumoniae [22] = assay: Antibacterial activity against Klebsiella pneumoniae isolate 6-49 by broth dilution method; format: functional; method in brief: as §1
# Klebsiella pneumoniae [23] = assay: Antibacterial activity against Klebsiella pneumoniae isolate 4-13 harboring aac(6')Ib-cr gene by broth dilution method; format: functional; method in brief: as §2
# Klebsiella pneumoniae [24] = assay: Antibacterial activity against Klebsiella pneumoniae isolate 4-38 harboring aac(6')Ib-cr gene by broth dilution method; format: functional; method in brief: as §2
# Escherichia coli [25] = assay: Antibacterial activity against azide-resistant Escherichia coli J53 by broth dilution method
# Klebsiella pneumoniae [26] = assay: Antibacterial activity against Klebsiella pneumoniae isolate 2-54 by Etest method
# Klebsiella pneumoniae [27] = assay: Antibacterial activity against Klebsiella pneumoniae isolate 3-45 by Etest method
# Klebsiella pneumoniae [28] = assay: Antibacterial activity against Klebsiella pneumoniae isolate 5-22 by Etest method
# Escherichia coli [29] = assay: Antibacterial activity against Escherichia coli isolate 1-12 by Etest method
# Escherichia coli [30] = assay: Antibacterial activity against Escherichia coli isolate 4-69 by Etest method
# Escherichia coli [31] = assay: Antibacterial activity against Escherichia coli isolate 4-78 by Etest method
# Escherichia coli [32] = assay: Antibacterial activity against Escherichia coli isolate 5-56 by Etest method
# Escherichia coli [33] = assay: Antibacterial activity against Escherichia coli isolate 5-59 harboring qepA gene by Etest method
# Klebsiella pneumoniae [34] = assay: Antibacterial activity against Klebsiella pneumoniae isolate 4-39 by Etest method
# Klebsiella pneumoniae [35] = assay: Antibacterial activity against Klebsiella pneumoniae isolate 5-80 by Etest method
# Klebsiella pneumoniae [36] = assay: Antibacterial activity against Klebsiella pneumoniae isolate 6-49 by Etest method
# Klebsiella pneumoniae [37] = assay: Antibacterial activity against Klebsiella pneumoniae isolate 4-13 harboring aac(6')Ib-cr gene by Etest method
# Klebsiella pneumoniae [38] = assay: Antibacterial activity against Klebsiella pneumoniae isolate 4-38 harboring aac(6')Ib-cr gene by Etest method
structure (smiles),measurement,setting,value
Cc1c(C(=O)NCCO)[n+]([O-])c2ccccc2[n+]1[O-] [OLAQUINDOX],MIC,Klebsiella pneumoniae [1],8 µg/mL
same,MIC,Klebsiella pneumoniae [2],8 µg/mL
same,MIC,Klebsiella pneumoniae [3],16 µg/mL
same,MIC,Klebsiella pneumoniae [4],8 µg/mL
same,MIC,Escherichia coli [5],8 µg/mL
same,MIC,Escherichia coli [6],256 µg/mL
same,MIC,Escherichia coli [7],16 µg/mL
same,MIC,Escherichia coli [8],16 µg/mL
same,MIC,Escherichia coli [9],16 µg/mL
same,MIC,Escherichia coli [10],16 µg/mL
same,MIC,Escherichia coli [11],16 µg/mL
same,MIC,Escherichia coli [12],16 µg/mL
same,MIC,Enterobacter cloacae [13],128 µg/mL
same,MIC,Enterobacter cloacae [14],128 µg/mL
same,MIC,Enterobacter cloacae [15],128 µg/mL
same,MIC,Enterobacter cloacae [16],64 µg/mL
same,MIC,Enterobacter cloacae [17],32 µg/mL
same,MIC,Enterobacter cloacae [18],16 µg/mL
same,MIC,Klebsiella pneumoniae [19],16 µg/mL
same,MIC,Klebsiella pneumoniae [20],16 µg/mL
same,MIC,Klebsiella pneumoniae [21],> 256 µg/mL
same,MIC,Klebsiella pneumoniae [22],> 256 µg/mL
same,MIC,Klebsiella pneumoniae [23],> 256 µg/mL
same,MIC,Klebsiella pneumoniae [24],> 256 µg/mL
same,MIC,Escherichia coli [25],8 µg/mL
O=C(O)c1cn(C2CC2)c2cc(N3CCNCC3)c(F)cc2c1=O [CIPROFLOXACIN],MIC,Klebsiella pneumoniae [26],0.023 µg/mL
same,MIC,Klebsiella pneumoniae [27],0.023 µg/mL
same,MIC,Klebsiella pneumoniae [28],0.064 µg/mL
same,MIC,Escherichia coli [29],> 32 µg/mL
same,MIC,Escherichia coli [30],> 32 µg/mL
same,MIC,Escherichia coli [31],> 32 µg/mL
same,MIC,Escherichia coli [32],> 32 µg/mL
same,MIC,Escherichia coli [33],> 32 µg/mL
same,MIC,Klebsiella pneumoniae [34],0.064 µg/mL
same,MIC,Klebsiella pneumoniae [35],3 µg/mL
same,MIC,Klebsiella pneumoniae [36],> 32 µg/mL
same,MIC,Klebsiella pneumoniae [37],> 32 µg/mL
same,MIC,Klebsiella pneumoniae [38],> 32 µg/mL
